Measured values taken from ChEMBL document CHEMBL5335784, “Discovery of a novel 1,3,4-oxadiazol-2-one-based NLRP3 inhibitor as a pharmacological agent to mitigate cardiac and metabolic complications in an experimental model of diet-induced metaflammation” (Eur J Med Chem, 2023).
Activity calls are given as the source filed them. No cut-off for these calls is given here.

Legend:
[1] = Cytotoxicity against human THP-1 cells assessed as reduction in cell viability measured after 72 hr by MTT assay; assay type: toxicity, cell-based; details: read-out: TC50
Outline: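 Undifferentiated THP-1 cells exposed to 0.1–100 μM compound for 72 h. Viability read by MTT reduction at 570 nm. TC50 from concentration–response; three experiments.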

Rattus norvegicus [2] = test: Cardioprotective activity against high fat diet fed-induced metaflammation Wistar rat model assessed as reduction in myocardial damage by measuring reduction in plasma BNP level at 20 mg/kg/day, ip administered for 4 weeks by ELISA; assay type: functional, organism-based
Outline: (§1)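 Male Wistar rats on HFD or SD for 12 weeks received 20 mg/kg/day i.p. (saline, 2% DMSO, 5% Cremophor-EL) or vehicle for the last 28 days. Circulating IL-1β, TNF-α, BNP and Gal-3 quantified by ELISA in blood collected after sacrifice. n=6–7 per group.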

Rattus norvegicus [3] = test: (§2) Inhibition of ischemia/reperfusion-induced oxidative stress in ischemia/reperfusion-induced myocardial injury and high fat diet fed obese Wistar rat model assessed as decrease in cardiac MDA level at 20 mg/kg/day, ip administered for 4 weeks followed by excised heart exposed to global ischemia for 30 mins and reperfusion for 120 mins by TBARS assay; assay type: functional, organism-based
Outline: (§3)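 Same rat diet, dosing and Langendorff ischemia/reperfusion protocol. LV homogenized 10% w/v in 0.9% KCl pH 7.4. Homogenate heated at 100 °C for 15 min with TCA and TBA plus butylated hydroxytoluene, centrifuged, and read at […]. MDA expressed as nmol/g heart tissue, compared with sham hearts perfused for 190 min.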

Rattus norvegicus [4] = test: Antiinflammatory activity against high fat diet fed-induced metaflammation Wistar rat model assessed as reduction in HFD-induced metabolic alterations by measuring reduction in triglyceride level in plasma at 20 mg/kg/day, ip administered for 4 weeks; assay type: functional, organism-based
Outline: (§4)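 Rats fed HFD or SD for 12 weeks, dosed 20 mg/kg/day i.p. in saline/2% DMSO/5% Cremophor-EL during the final 28 days. Serum obtained after sacrifice by centrifuging blood at 2000 x g, 10 min, 4 °C. Glucose read by glucometer; total, HDL and LDL cholesterol and triglycerides measured with commercial kits. n=6–7 per group.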

[5] = Effect on BNP level in standard diet fed Wistar rat plasma at 20 mg/kg/day, ip administered for 4 weeks; assay type: toxicity, organism-based; details: in vivo, 672 h; outline: as §1
Rattus norvegicus [6] = test: as §2, with “NLRP3 inflammasome activation” for “oxidative stress”, “standard” for “high fat”, “fed” for “fed obese”, “NLRP3 protein expression” for “cardiac MDA level”, “immunoblot analysis” for “TBARS assay”; assay type: functional, organism-based
Outline: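 Left ventricles from Langendorff hearts (30 min global ischemia/120 min reperfusion) of HFD or SD rats dosed 20 mg/kg/day i.p. for the final 28 days. Tissue homogenized in RIPA buffer with protease/phosphatase inhibitors. 50 μg protein run on 8% SDS-PAGE and immunoblotted for NLRP3 (1:500), normalized to β-actin by densitometry; n=4 per group.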

[7] = Effect on left ventricular end diastolic pressure in standard diet fed Wistar rat model at 20 mg/kg/day, ip administered for 4 weeks (reference value: 3+/-1 mm Hg); assay type: toxicity, organism-based; details: in vivo, 672 h
Rattus norvegicus [8] = test: Antiinflammatory activity against high fat diet fed-induced metaflammation Wistar rat model assessed as reduction in HFD-induced anthropometric alterations by measuring reduction in body weight gain at 20 mg/kg/day, ip administered for 4 weeks; assay type: functional, organism-based
Outline: (§5)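 Male Wistar rats on high-fat diet (60% kcal fat) or standard diet for 12 weeks; 20 mg/kg/day i.p. or vehicle (saline, 2% DMSO, 5% Cremophor-EL) over the last 28 days. Body weight recorded weekly. After sacrifice, abdominal, epididymal, retroperitoneal and perirenal fat, liver and heart excised and weighed. Cardiac somatic index = heart weight/body weight ×100. n=6–7 per group.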

[9] = Effect on TNF-alpha level in standard diet fed Wistar rat serum at 20 mg/kg/day, ip administered for 4 weeks by ELISA; assay type: toxicity, organism-based; details: in vivo, 672 h; outline: as §1
Rattus norvegicus [10] = test: Cardioprotective activity against ischemia/reperfusion-induced myocardial injury and high diet fed obese Wistar rat model assessed as decrease in LDH activity in coronary effluents at 20 mg/kg/day, ip administered for 4 weeks followed by excised heart exposed to global ischemia for 30 mins and reperfusion for 120 mins and measured during first 30 mins of reperfusion by spectrophotometric analysis; assay type: functional, organism-based
Outline: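 HFD or SD rats, dosed 20 mg/kg/day i.p. for the final 28 days, anaesthetised with ethyl carbamate (2 g/kg i.p.). Hearts Langendorff-perfused with Krebs–Henseleit buffer (pH 7.4, 37 °C, 12 ml/min); 40 min stabilization, 30 min global no-flow ischemia, 120 min reperfusion. Coronary effluent collected on ice before ischemia and at 10, 20, 30 min reperfusion; LDH activity by McQueen method. n=6–7.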

Rattus norvegicus [11] = test: as §2, with “inflammation” for “oxidative stress”, “IL-1 beta” for “MDA”, “ELISA” for “TBARS assay”; assay type: functional, organism-based
Outline: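 Male Wistar rats on standard or 60% kcal fat diet for 12 weeks; last 28 days i.p. 20 mg/kg/day in saline with 2% DMSO and 5% Cremophor-EL, or vehicle. Hearts perfused by Langendorff with KH buffer at 12 ml/min, 37°C, then 40 min stabilization, 30 min global no-flow ischemia and 120 min reperfusion. Cytokines measured in LV tissue; n=6–7 per group.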

Rattus norvegicus [12] = test: Antiinflammatory activity against high fat diet fed-induced metaflammation Wistar rat model assessed as reduction in HFD-induced anthropometric alterations by measuring reduction in epididymal fat deposition at 20 mg/kg/day, ip administered for 4 weeks; assay type: functional, organism-based; outline: as §5
Rattus norvegicus [13] = test: as §2, with “standard” for “high fat”, “fed” for “fed obese”; assay type: functional, organism-based; outline: as §3
Rattus norvegicus [14] = test: Cardioprotective activity against high fat diet fed-induced metaflammation Wistar rat model assessed as reduction in myocardial damage by measuring reduction in plasma LDH level at 20 mg/kg/day, ip administered for 4 weeks; assay type: functional, organism-based
[15] = Effect on left ventricular end diastolic pressure in high diet fed obese Wistar rat model at 20 mg/kg/day, ip administered for 4 weeks (reference value: 6+/-0.2 mm Hg); assay type: toxicity, organism-based; details: in vivo, 672 h
[16] = Effect on IL-1 beta level in standard diet fed Wistar rat serum at 20 mg/kg/day, ip administered for 4 weeks by ELISA; assay type: toxicity, organism-based; details: in vivo, 672 h; outline: as §1
Rattus norvegicus [17] = test: Cardioprotective activity against high fat diet fed-induced metaflammation Wistar rat model assessed as reduction in myocardial damage by measuring reduction in plasma Gal-3level at 20 mg/kg/day, ip administered for 4 weeks by ELISA; assay type: functional, organism-based; outline: as §1
[18] = biological target: NACHT, LRR and PYD domains-containing protein 3 (Homo sapiens, UniProt Q96P20); test: Inhibition of NLRP3 inflammasome activation in PMA-differentiated human THP-1 cells assessed as inhibition of LPS/ATP-induced IL-1 beta release pretreated for 4 hrs with LPS followed by incubation with compound for 1 hr and later treated with ATP for 1.5 hrs by ELISA; assay type: cell-based
[19] = n-Octanol/water distribution coefficient, log D of the compound at pH 7.4 measured after 4 hrs by shake flask method; assay type: physicochemical
Outline: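 Shake-flask at room temperature between n-octanol and 50 mM phosphate buffer pH 7.4, ionic strength 0.15 M KCl. Phases were pre-saturated by 4 h shaking. Compound at about 0.1 mg/ml in buffer, shaken about 20 min with n-octanol, then centrifuged at 10000 rpm for 10 min.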

Rattus norvegicus [20] = test: Antiinflammatory activity against high fat diet fed-induced metaflammation Wistar rat model assessed as reduction in HFD-induced metabolic alterations by measuring reduction in total cholesterol level in plasma at 20 mg/kg/day, ip administered for 4 weeks; assay type: functional, organism-based; outline: as §4

Chain of NACHT, LRR and PYD domains-containing protein 3 (Q96P20 whole entry, the tested form may be a part): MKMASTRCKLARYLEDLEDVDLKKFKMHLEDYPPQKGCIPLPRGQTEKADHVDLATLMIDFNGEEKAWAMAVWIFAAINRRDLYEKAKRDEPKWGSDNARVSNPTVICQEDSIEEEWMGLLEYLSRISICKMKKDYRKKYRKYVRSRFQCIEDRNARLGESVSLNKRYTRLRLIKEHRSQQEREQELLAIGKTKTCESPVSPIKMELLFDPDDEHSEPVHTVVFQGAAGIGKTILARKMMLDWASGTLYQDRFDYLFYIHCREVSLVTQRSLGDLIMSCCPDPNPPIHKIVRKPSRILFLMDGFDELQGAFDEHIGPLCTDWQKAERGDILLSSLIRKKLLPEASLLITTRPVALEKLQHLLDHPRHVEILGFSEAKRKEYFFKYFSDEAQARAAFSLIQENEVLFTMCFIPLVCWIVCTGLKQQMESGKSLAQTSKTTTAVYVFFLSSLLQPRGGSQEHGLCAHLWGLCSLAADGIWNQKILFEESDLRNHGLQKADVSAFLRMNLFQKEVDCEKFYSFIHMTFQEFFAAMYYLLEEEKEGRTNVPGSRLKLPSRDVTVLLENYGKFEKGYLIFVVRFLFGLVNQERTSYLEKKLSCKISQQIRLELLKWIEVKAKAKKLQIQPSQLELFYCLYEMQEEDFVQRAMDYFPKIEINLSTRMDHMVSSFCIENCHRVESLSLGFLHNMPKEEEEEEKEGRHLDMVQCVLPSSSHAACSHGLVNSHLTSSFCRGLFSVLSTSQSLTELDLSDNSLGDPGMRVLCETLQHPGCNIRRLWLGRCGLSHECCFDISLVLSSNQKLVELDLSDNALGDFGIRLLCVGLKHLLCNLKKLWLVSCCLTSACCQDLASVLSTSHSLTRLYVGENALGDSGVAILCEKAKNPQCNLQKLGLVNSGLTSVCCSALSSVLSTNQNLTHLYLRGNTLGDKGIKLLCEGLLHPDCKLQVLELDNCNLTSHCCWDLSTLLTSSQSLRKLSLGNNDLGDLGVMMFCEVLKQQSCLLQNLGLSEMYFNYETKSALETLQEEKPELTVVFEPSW

With `CCOC(=O)Cn1nc(Cc2ccccc2Cl)oc1=O` the CC50 at 72 h [1] was 76.5 µM, the Activity (Rattus norvegicus [2]) was “Active” and the inhibition (Rattus norvegicus [3]) was “Active”. For the same compound, the Activity (Rattus norvegicus [4]) was “Active”, the Activity [5] was “Non-Toxic” and the inhibition (Rattus norvegicus [6]) was “Active”. For the same compound, the Activity [7] was 3 mmHg, the Activity (Rattus norvegicus [8]) was “inactive” and the Activity [9] was “Non-Toxic”. The Activity (Rattus norvegicus [10]) was “Active”, the inhibition (Rattus norvegicus [11]) was “Active” and the Activity (Rattus norvegicus [12]) was “Active”. For the same compound, the inhibition (Rattus norvegicus [13]) was “Active”, the Activity (Rattus norvegicus [14]) was “Active” and the Activity [15] was 4 mmHg. For the same compound, the Activity [16] was “Non-Toxic”, the Activity (Rattus norvegicus [17]) was “Active” and the IC50 [18] was 16.6 µM. For the same compound, the logD at 4 h [19] was 2.03 and the Activity (Rattus norvegicus [20]) was “Active”.
